Results collected from several papers.
Protocols differ between the studies behind these lines.
Target: Mitogen-activated protein kinase 12 (MAPK12, Homo sapiens, UniProt P53778)
Residues used in one study (P53778 1-367): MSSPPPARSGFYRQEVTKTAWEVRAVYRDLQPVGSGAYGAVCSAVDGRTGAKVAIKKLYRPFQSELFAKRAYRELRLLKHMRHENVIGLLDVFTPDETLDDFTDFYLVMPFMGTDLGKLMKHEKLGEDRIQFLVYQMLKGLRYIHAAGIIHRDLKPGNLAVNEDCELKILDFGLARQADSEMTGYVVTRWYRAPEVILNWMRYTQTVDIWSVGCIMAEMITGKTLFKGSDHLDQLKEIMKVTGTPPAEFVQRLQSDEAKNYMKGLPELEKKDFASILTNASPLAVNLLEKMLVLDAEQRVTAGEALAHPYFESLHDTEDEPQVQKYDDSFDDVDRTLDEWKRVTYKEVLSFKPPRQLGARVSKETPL

Nc1ncc(-c2nc(N3CCOCC3)nc(N3CCOCC3)n2)c(C(F)F)n1 — remaining binding (binding; competition with immobilised ligand; 10 µM): 100%
Cn1cc(-c2cc(F)cc(N3CCn4c(cc5c4CCCC5)C3=O)c2CO)cc(Nc2ccc(N3CCN(C4COC4)CC3)cn2)c1=O — inhibition (enzyme activity; inhibitor; 0.1 µM): 16%
Cc1nn(C)cc1-c1nc2c(N3CCN(Cc4ccc(Cl)cc4)CC3)c(Cl)cnc2[nH]1 — remaining binding (binding; competition with immobilised ligand; 1 µM): 100%
CC(C)(C)c1cc(C=C(C#N)C#N)cc(Br)c1O — remaining activity (enzyme activity; inhibitor; 0.5 µM): 102%
Cn1cc(-c2cccc(N3CCc4c(sc5c4CC(C)(C)C5)C3=O)c2CO)cc(Nc2ccncn2)c1=O — inhibition (enzyme activity; inhibitor; 1 µM): 11%
Cn1cncc1[C@](O)(COc1ccc(C#N)cc1-c1ccc(OC(F)(F)F)cc1)c1ccc(C#N)cc1 — remaining binding (cell-free assay; competition with immobilised ligand; 1 µM): 100%
O=c1[nH]c2ccccc2n1C1CCN(Cc2ccc(-c3[nH]c4cc5ncnc5cc4nc3-c3ccccc3)cc2)CC1 — remaining signal (cell-free assay; 0.5 µM): 93.1%
COc1ncccc1-c1cnn2ccc(N3CCN(C(=O)OC(C)C)CC3)nc12 — remaining binding (binding; competition with immobilised ligand; 1 µM): 100%
